Only some compounds are listed: those with a hit (about 2.1% of all), similar ones and a draw of the others.
IEC-6 cytotox: kills IEC-6 intestinal cells in KLF5 counter-screen. IEC-6 cytotoxicity, luminescence viability. inhibition, % at 5 µM. 290,000 compounds, 0.78% hits; in the data active = inhibition above about 22%;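 note: 0% = plate median of test compound wells and 100% = cytotoxic reference compound wells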
KLF5 inh: suppresses KLF5 promoter-driven expression. DLD-1 KLF5 promoter-luciferase reporter, luminescence. 290,000 compounds, 0.23% hits. inhibition, % at 5 µM;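 active = inhibition above a per-plate limit of that plate's mean compound inhibition plus 3 SD, cut at about 60% in these data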;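 note: 0% = DMSO wells and 100% = LY294002 at 200 µM; higher means less KLF5 promoter-driven luciferase light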
MT stabilizer: microtubule stabilizers in HeLa cells; AID 2205; % tubulin-high responders, % at 10 µM; HeLa tubulin immunostaining HCS, 24 h; share of cells brighter than vehicle mean+2SD; 200,000 compounds, 0.83% hits;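 active = plate Z-score above 3 for both tubulin-high and condensed-nucleus cell shares, with cell loss under 80%, at 10 µM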;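 note: anti alpha tubulin signal scored within the nucleus-defined area of each cell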
BaF3 parental: reduces parental Ba/F3 cell viability, JAK2V617F counter-screen; CellTiter-Glo ATP luminescence; inhibition, % at 5.6 µM; 220,000 compounds, 1.1% hits;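 active = inhibition above a per-campaign cutoff, the mean inhibition of all tested compounds plus 3 SD, cut at about 27% in these data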;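 note: 0% = DMSO wells and 100% = JAK Inhibitor I control wells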
Ba/F3 V617F tox: reduce viability of Ba/F3 cells dependent on JAK2V617F; 220,000 compounds, 1.1% hits; inhibition, % at 5.6 µM; Ba/F3 EpoR-JAK2V617F viability, ATP luminescence; AID 1446;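 active = inhibition above the campaign mean plus 3 SD over all tested compounds, cut at about 24% in these data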;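 note: cytokine-independent growth of Ba/F3 cells driven by EpoR plus mutant JAK2; 0% = DMSO-treated cells and 100% = JAK inhibitor I control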
b-catenin transl: modulators of beta-catenin nuclear translocation | HeLa beta-catenin nuclear translocation, immunofluorescence imaging | nuclear translocation activity, % at 5 µM | 190,000 compounds, 0.3% hits;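 active = nuclear translocation activity above 50% at 5 µM, with a well cell count of 50 or more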;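 note: per-cell ratio of nuclear to cytoplasmic median beta-catenin stain intensity; plate controls were DMSO negative control for no effect and GSK-3 inhibitor IX positive control for full effect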
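Test system: human HeLa cells, endogenous beta-catenin. Times: 24 h compound exposure, 37°C. Measured by: beta-catenin immunofluorescence imaging with DAPI.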
* = called active by the depositor; ? = inconclusive; · = no result shown.

SMILES	IEC-6 cytotox	KLF5 inh	MT stabilizer	BaF3 parental	Ba/F3 V617F tox	b-catenin transl
COc1ccc2c(c1)c(CC(=O)Nc1nnc(C3CC3)s1)c(C)n2C(=O)c1ccc(Cl)cc1	7	-8	·	38*	17	-2
COc1ccc(-c2c(-c3ccc(O)cc3O)n[nH]c2C)cc1OC	1	-30	35*	7	0	·
COc1ccccc1NC(=O)c1ccccc1C(=O)Nc1ccccc1OC	4	13	·	·	·	·
CCOC(=O)N1CCN(c2ncnc3c2[nH]c2ccc(F)cc23)CC1	9	-14	3	42*	23	1
CCOC(=O)c1ccc(NC(=O)C(=O)NCC2(c3ccc(OC)cc3)CCOCC2)cc1	1	-9	·	2	-6	-1
Cc1ccc(NC(=S)N(CCCN2CCN(C)CC2)Cc2cccs2)cc1C	10	8	6	29*	36*	0
COc1cc(S(=O)(=O)N2CCN=C2c2ccccc2)ccc1F	2	-17	44*	5	-3	·
Nc1ncc(-c2nnnn2-c2ccc(Cl)cc2)c(-c2ccc(Cl)cc2)n1	18	28	16	32*	28*	18
CCOC(=O)Cc1csc(NC(=O)c2ccc(Cl)nc2)n1	4	4	37*	4	-1	1
C[N+]1(CC(=O)OCCCC2CCCCC2)CCCC1	2	-29	9	3	0	1
O=C(O)C1CCN(S(=O)(=O)c2ccc(N3CCCC3C(=O)O)c([N+](=O)[O-])c2)CC1 (configuration not stated)	0	-15	·	·	·	·
CCOC(CCn1c(SCC(=O)Nc2cc(C)on2)nc2ccccc2c1=O)OCC	0	-19	5	0	-2	-8
CN(C)c1ccc(-c2n(C)c3ccccc3[n+]2C)cc1	10	-38	1	71*	91*	0
CC(C)(C)c1ccc(CN2C3=NCCCN3c3ccccc32)cc1	6	-17	2	46*	46*	?
COC(=O)C1(C)CN(S(=O)(=O)c2ccc(C)cc2)c2cc(OC)ccc2C1=O (configuration not stated)	7	-9	2	3	2	-1
C(=N\Nc1nc2ccccc2[nH]1)/c1ccccc1	15	-99	·	11	0	0
CC(NC(=O)CCSc1nc(-c2ccc3c(c2)OCO3)cc(C(F)(F)F)n1)c1ccccc1 (configuration not stated)	7	6	2	1	4	-2
Cc1cc(C)nc(NS(=O)(=O)c2ccc(CC(C)C)cc2)c1	11	-47	·	-3	4	0
O=C(NCc1cccnc1)c1ccc(NC(=O)c2ccco2)cc1	4	-39	4	2	-4	-2
CN1/C(=C\C(=O)CSc2nncn2C)C(C)(C)c2ccccc21	2	-30	2	47*	37*	2
Clc1ccc(C2=NNC(=NCc3ccc4c(c3)OCO4)SC2)cc1	0	-27	4	12	7	-1
CCCc1ccc(OCc2ccc(C(=O)N3CCSCC3)o2)cc1	-3	-95	·	·	·	·
CCOc1ccc(N=c2cc(-c3ccc(OC)cc3)oc3ccccc23)cc1	1	-28	5	71*	5	-2
COc1ccccc1C(=O)Nc1ccc(N2CCCCC2)cc1	9	-121	2	7	4	·
Cn1c(-c2cccc([N+](=O)[O-])c2)[n+](C)c2ccccc21	3	1	1	70*	58*	-2
SMILES	IEC-6 cytotox	KLF5 inh	MT stabilizer	BaF3 parental	Ba/F3 V617F tox	b-catenin transl
Cc1ccccc1OCCn1cnc2c(N)ncnc21	8	-24	3	33*	57*	3
Clc1ccc(Cn2ncc3c(NCc4ccco4)ncnc32)c(Cl)c1	28*	12	46*	15	6	·
COc1cc(OC)cc(C(=O)OCCCOC(=O)c2cc(OC)cc(OC)c2)c1	-12	-26	·	·	·	·
CCCOC(=O)C(C)n1cnc2sc(C)c(C)c2c1=O (configuration not stated)	-1	-22	2	46*	-6	·
Cc1ccc(NC(=O)CCNS(=O)(=O)c2ccc3c(c2)CCC(=O)N3)cc1C	-6	0	·	·	·	·
COc1cc(CNc2ccc(N3CCCC3)cc2)cc(Cl)c1OC	1	-24	16*	-1	-2	3
CCc1ccc(NC(=O)CSc2nc3ccccc3c(=O)n2CCCC(=O)N2CCCC2)cc1	0	-11	27*	4	0	·
Cc1ccccc1OCC(=O)NNC(=O)Nc1ccccc1	2	-25	3	4	-2	0
COC(=O)c1ccccc1NC(=O)CSc1nc(-c2ccco2)cc(C(F)(F)F)n1	-2	-11	14*	5	-1	-2
Cc1ccc(Cl)cc1N1CCN(C(=S)NCCc2ccccc2)CC1	-3	-32	5	7	0	24
C#CCOC(=O)Nc1cccn(Cc2c(Cl)cccc2Cl)c1=O	5	-22	51*	15	2	6
COc1cc(C2N(C)CCC3(OCCO3)C2(C)C)cc(OC)c1OC (configuration not stated)	-2	-63	2	3	-2	0
OC(CN1CCC(Cc2ccccc2)CC1)c1ccccc1 (configuration not stated)	3	-53	·	·	·	·
CC(C)(C)C(=O)CN1C(=O)NC2(CCc3ccccc32)C1=O (configuration not stated)	4	-10	·	·	·	·
CS(=O)(=O)N1CCCC(C(=O)NCCCN2CCC(Cc3ccccc3)CC2)C1 (configuration not stated)	-4	-18	2	96*	-1	-2
CCCCNC(=O)[C@H]1N2C(=O)c3c(ccc(OC)c3OC)C2SC1(C)C (some centres not stated)	0	-15	·	·	·	·
Cc1cccc(C)c1OCC(=O)Nc1ccccc1C(=O)N1CCOCC1	4	2	·	·	·	·
CCN(CC)S(=O)(=O)c1ccc(Oc2ccc(S(=O)(=O)N(CC)CC)cc2)cc1	-1	-18	2	40*	33*	-13
Cc1cc(C)c(S(=O)(=O)NCCc2ccncc2)c(C)c1	-2	-33	·	·	·	·
COc1ccc2[nH]c(C)c(CCN(Cc3cccs3)C(=S)Nc3ccccc3)c2c1	2	-4	4	46*	34*	-2
CCOC(=O)c1c(NC2OC(=O)c3c2ccc(OC)c3OC)sc(C(=O)OC(C)(C)C)c1C (configuration not stated)	3	-54	3	7	6	-4
COc1ccc(C)cc1NC(=O)C(=O)NCc1ccncc1	2	-6	2	96*	-2	-1
N#C/C(=C\c1c(Cl)cccc1Cl)c1nc2ccccc2[nH]1	7	-29	·	-1	-1	-3

Bioassay records deposited in PubChem BioAssay by several laboratories.
